The source of these data is ChEMBL document CHEMBL2375295, “Site-specific and far-red-light-activatable prodrug of combretastatin A-4 using photo-unclick chemistry” (J Med Chem, 2013).

Structures are written as SMILES. Activity calls are given as the source filed them. The rule behind the calls is not given here.

Usually IC50 stands for the concentration that gives 50% inhibition. A lower IC50 goes with greater potency in that assay. As a reminder, the inhibition is the drop in the measured response relative to a control, in per cent.

The subject of data set [1] is MCF7. Nature of the data set: Darktoxicity against human MCF7 cells incubated for 24 hrs followed by 30 mins incubation in dark measured after 3 days by MTT assay. It is filed as cell-based. The procedure, abridged: (§1)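 MCF-7 cells were grown in α-MEM with 10% bovine growth serum, seeded at 5000/well and grown 24 h at 37 °C, 5% CO2. Compounds were diluted from 2 mM DMSO stocks into medium and incubated 24 h. Phototoxicity plates were shaken and irradiated at 690 nm, 5.6 mW/cm2 for 30 min. Dark plates were kept unlit for 30 min. After 3 days, MTT viability was read at A570 minus A650 and expressed as % of untreated.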
(Tetrazolium assays rely on reduction of a dye to a coloured formazan, in cell work by metabolically active cells.)

In data set [2] the test system is Mus musculus. Briefly: Biodistribution in nu/nu mouse at 24 umol/kg, ip followed by irradiation with diode laser light for 1.5 hrs by optical imaging analysis. To be noted: in vivo, TDE = time-dependent effect. It is filed as ADME, organism-based. The procedure, abridged: (§2)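 The FRET probe was formulated as a Tween 80 paste, extracted into 5% dextrose, filtered, and quantified by CMP absorbance. It was given at 24 μmol/kg ip. At 1.5 h the neck region was irradiated with a 690 nm diode laser at 500 mW/cm2. Mice were under 2.5% isoflurane anesthesia, and fluorescence images were taken after 0, 10, 20 and 30 min irradiation.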

Data set [3] deals with Mus musculus. Briefly: Biodistribution in nu/nu mouse at 24 umol/kg, ip followed by irradiation with diode laser light for 1.5 hrs measured after 10 to 30 mins by optical imaging analysis. It is filed as ADME, organism-based. The settings on record: in vivo. The procedure, abridged:
as §2

Data set [4] deals with Colon 26. Briefly: Antitumor activity against mouse Colon 26 cells allografted in BALB/c mouse at 4 umol/kg, ip qd for 2 days measured 30 mins post irradiation with diode laser light. It is filed as functional, organism-based. The method, boiled down: (§3)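 Colon 26 cells (2 × 10^6 in PBS) were implanted sc in the lower back-neck of 4–6-week-old BALB/c mice. Mice were used once tumors reached 3–5 mm diameter. Doses came from DMSO stocks diluted in 1% Tween 80/5% dextrose and filtered, given as 200 μL ip daily on days 0, 1 and 2. After 1.5 h mice were anesthetized (ketamine/xylazine) and tumors irradiated at 690 nm, 200 mW/cm2 for 30 min (360 J/cm2). Tumor volume was lw2/2 by caliper, and body weight was followed. Groups had six mice; control had three.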

The subject of data set [5] is MCF7. Nature of the data set: Ratio of IC50 for darktoxicity against human MCF7 cells to IC50 for cytotoxicity against human MCF7 cells in presence of diode laser light. It is filed as functional.
Data set [6] concerns MCF7. Briefly: Cytotoxicity against human MCF7 cells incubated for 24 hrs followed by irradiated with diode laser light for 30 mins. It is filed as functional, cell-based. To be noted: MCF7, light or radiation study. The method, boiled down: as §1
For data set [7], the target named is T1, Tubulin (Homo sapiens) (UniProt P68371+Q9H4B7+P0DPH7+P68366+Q13509+Q71U36+P04350+Q3ZCM7+P07437+P68363+Q9BQE3+Q6PEY2+Q13885+Q9BVA1+Q9BUF5). Nature of the data set: Inhibition of tubulin polymerization (unknown origin) at 3 uM after 1 hr by fluorescence plate reader analysis. It is filed as protein-complex assay. The method, boiled down: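 Kit-based fluorescence assay: tubulin plus GTP in buffer with test agent at 3 μM final, incubated at 37 °C. Polymerization was monitored kinetically at ex 360/em 450 nm against a vehicle-only control. Inhibition was assessed after 1 h incubation, as mean ± SD of three experiments.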

The target in data set [8] is T1, Tubulin (Homo sapiens). Briefly: Inhibition of tubulin polymerization (unknown origin) at 3 uM after 20 mins by fluorescence plate reader analysis. It is filed as protein-complex assay.
Data set [9] concerns Colon 26. Nature of the data set: Antitumor activity against mouse Colon 26 cells allografted in BALB/c mouse at 2 umol/kg, ip qd for 2 days measured 30 mins post irradiation with diode laser light. It is filed as functional, organism-based. The procedure, abridged:
as §3

In data set [10] the test system is Mus musculus. Briefly: Toxicity in mouse Colon 26 cells allografted BALB/c mouse assessed as change in body weight at 2 to 4 umol/kg, ip qd for 2 days measured 30 mins post irradiation with diode laser light. It is filed as organism-based. To be noted: in vivo. The procedure, abridged:
as §3

Data set [11] has as its system Colon 26 (Mus musculus). Nature of the data set: Prodrug conversion in mouse Colon 26 cells assessed as death of neighboring cells at 50 nM incubated for 24 hrs followed by irradiation with diode laser light for 15 mins measured after 48 hrs by Calcein AM live cell staining assay. To be noted: colon 26, 0.05 µM.
Data set [12] concerns Colon 26 (Mus musculus). Nature of the data set: Prodrug conversion in mouse Colon 26 cells assessed as death of neighboring cells at 5 uM incubated for 24 hrs followed by irradiation with diode laser light for 15 mins measured after 48 hrs by Calcein AM live cell staining assay. To be noted: colon 26, 5 µM.
Data set [13] concerns the target T1, Tubulin (Homo sapiens). Briefly: Inhibition of tubulin polymerization (unknown origin) at 3 uM after 1 hr by fluorescence plate reader analysis.

In the data set on MCF7 [1], `COc1ccc(/C=C\c2cc(OC)c(OC)c(OC)c2)cc1O` [COMBRETASTATIN A4] came in with an IC50 of 9 nM.
Consider `CCN(CC)c1ccc2c(-c3ccccc3C(=O)OCN3CCN(/C=C/OC(=O)COc4ccc(-c5c6nc(c(-c7ccccc7)c7ccc(s7)c(-c7ccccc7)c7nc(c(-c8ccccc8)c8ccc5s8)C=C7)C=C6)cc4)CC3)c3ccc(=[N+](CC)CC)cc-3oc2c1.[Cl-]`, for which the Drug uptake result in the data set with Mus musculus [2] is reported as “tde”; with Mus musculus [3] it was “Active”.
On to `COc1ccc(/C=C\c2cc(OC)c(OC)c(OC)c2)cc1OC(=O)/C=C/N1CCC(COC(=O)COc2ccc(-c3c4nc(c(-c5ccccc5)c5ccc(s5)c(-c5ccccc5)c5nc(c(-c6ccccc6)c6ccc3s6)C=C5)C=C4)cc2)CC1`, for which the outcome in the data set on Colon 26 [4] and in the data set with Colon 26 [9] was Active. Further, the “Ratio IC50” value in the data set on MCF7 [5] is on record as 6. Moreover, the IC50 in the data set on MCF7 [6] was 28 nM; in the data set on MCF7 [1], 164 nM. Besides, at Tubulin (Homo sapiens) [7], the inhibition is 6%. Further, at Tubulin (Homo sapiens) [8], the inhibition entry is “inactive”. Further, the Activity result in the data set on Mus musculus [10] was “Non-toxic”. For the same molecule, the Drug metabolism result in the data set with Colon 26 (Mus musculus) [11] was “Active”.
Take `COc1ccc(/C=C\c2cc(OC)c(OC)c(OC)c2)cc1OCCCN1CCN(C(=O)COc2ccc(-c3c4nc(c(-c5ccccc5)c5ccc(s5)c(-c5ccccc5)c5nc(c(-c6ccccc6)c6ccc3s6)C=C5)C=C4)cc2)CC1`: the “Ratio IC50” value in the data set with MCF7 [5] is reported as 1.7. Also, the figures for the IC50 in the data set on MCF7 [6] and in the data set on MCF7 [1] were 1060 nM and 1800 nM, respectively. Further, the inhibition on Tubulin (Homo sapiens) [7] amounted to 9%. In addition, on Tubulin (Homo sapiens) [8], the inhibition entry is “inactive”.
In the case of `O=C(O)COc1ccc(-c2c3nc(c(-c4ccccc4)c4ccc(s4)c(-c4cccs4)c4nc(c(-c5ccc(OCC(=O)O)cc5)c5ccc2s5)C=C4)C=C3)cc1`, the Drug metabolism result with Colon 26 (Mus musculus) [12] was “Not Active”.
On to `CC(=O)O[C@H]1C(=O)[C@@]2(C)[C@H]([C@H](OC(=O)c3ccccc3)[C@]3(O)C[C@H](OC(=O)[C@H](O)[C@@H](NC(=O)c4ccccc4)c4ccccc4)C(C)=C1C3(C)C)[C@]1(OC(C)=O)CO[C@@H]1C[C@@H]2O`, for which the inhibition entry on Tubulin (Homo sapiens) [13] is “Active”.
